The values below come from ChEMBL document CHEMBL1152293, “Discovery of novel, potent and bioavailable proline-urea based macrocyclic HCV NS3/4A protease inhibitors” (Bioorg Med Chem Lett, 2008).

The term Ki denotes a measure of affinity in units of concentration, obtained from inhibition or displacement. What is called EC50 is the concentration needed to bring the measured effect to its halfway point. Broadly, the clearance is the rate of elimination divided by the concentration. High values mean a high capacity for elimination, low ones a low capacity for elimination. One may read the Vd as the apparent volume that relates the amount in the body to the concentration in plasma or blood. A high value points to wide distribution into tissue. The AUC is the area under the concentration-time curve, a measure of exposure. As a reminder, the Cmax is the highest concentration seen after dosing. In general, Tmax refers to the time from dosing to the highest level. The term half-life denotes the time in which the quantity being followed falls by half. Low readings indicate fast loss, high ones slow loss. As usually defined, the bioavailability is the share of a dose that reaches the circulation, judged against a reference dose that is usually intravenous. Low readings indicate little systemic uptake, high ones much systemic uptake. Broadly, the Papp A→B is the apparent permeability from the apical to the basolateral side of a cell layer.

Target in the first series: not listed separately
The series is described as follows: Inhibition of full length HCV NS3/4A protease. More on the design: species or system Hepacivirus hominis. To be noted: read-out: Ki.
With `COc1ccc2c(O[C@@H]3C[C@H]4C(=O)N[C@]5(C(=O)NS(=O)(=O)C6CC6)C[C@H]5/C=C\CCCCOC(=O)N4C3)cc(-c3ccccc3)nc2c1`, the Ki was determined as 0.35 nM.

For the compound `COc1ccc2c(O[C@@H]3C[C@H]4C(=O)N[C@]5(C(=O)NS(=O)(=O)C6CC6)C[C@H]5/C=C\CCCCCNC(=O)N4C3)cc(-c3nc(C(C)C)cs3)nc2c1`, the Ki is 0.2 nM.

Regarding `COc1ccc2c(O[C@@H]3C[C@H]4C(=O)N[C@]5(C(=O)NS(=O)(=O)C6CC6)C[C@H]5/C=C\CCCCNC(=O)N4C3)cc(-c3ccccc3)nc2c1`, the inhibition constant Ki was 1.5 nM.

In the case of `COc1ccc2c(O[C@@H]3C[C@H]4C(=O)N[C@]5(C(=O)NS(=O)(=O)C6CC6)C[C@H]5/C=C\CCCCCNC(=O)N4C3)cc(-c3nc(C(C)C)cs3)nc2c1Cl`, the Ki was found to be 0.1 nM.

As for `COc1ccc2c(O[C@@H]3C[C@H]4C(=O)N[C@]5(C(=O)NS(=O)(=O)C6CC6)C[C@H]5/C=C\CCCCCOC(=O)N4C3)cc(-c3ccccc3)nc2c1`, the Ki came out at 2.4 nM.

Take `COc1ccc2c(O[C@@H]3C[C@H]4C(=O)N[C@]5(C(=O)NS(=O)(=O)C6CC6)C[C@H]5/C=C\CCCCN(C)C(=O)N4C3)cc(-c3ccccc3)nc2c1`: the Ki stood at 0.4 nM.

Turning to `COc1ccc2c(O[C@@H]3C[C@H]4C(=O)N[C@]5(C(=O)NS(=O)(=O)C6(C)CC6)C[C@H]5/C=C\CCCCCNC(=O)N4C3)cc(-c3nc(C(C)C)cs3)nc2c1C`, the Ki turned out to be 0.2 nM.

As to `COc1ccc2c(O[C@@H]3C[C@H]4C(=O)N[C@]5(C(=O)NS(=O)(=O)C6CC6)C[C@H]5/C=C\CCCCCNC(=O)N4C3)cc(-c3nccs3)nc2c1`, the Ki is 0.3 nM.

For the compound `COc1ccc2c(O[C@@H]3C[C@H]4C(=O)N[C@]5(C(=O)NS(=O)(=O)C6CC6)C[C@H]5/C=C\CCCCCNC(=O)N4C3)cc(-c3nc(C(C)C)cs3)nc2c1C`, the Ki was determined as 0.05 nM.

The test system of the next series is Hepatitis C virus. The series is described as follows: Antiviral activity against HCV infected in human Huh7 cells after 48 hrs by luciferase based replicon assay. To be noted: Huh-7, 48 h. In kind it is functional, organism-based, Hepacivirus hominis. In general terms: Replicon systems follow genome replication, usually without infectious particles.
In the case of `COc1ccc2c(O[C@@H]3C[C@H]4C(=O)N[C@]5(C(=O)NS(=O)(=O)C6CC6)C[C@H]5/C=C\CCCCCNC(=O)N4C3)cc(-c3cscn3)nc2c1`, the EC50 worked out at 98 nM.

In the case of `COc1ccc2c(O[C@@H]3C[C@H]4C(=O)N[C@]5(C(=O)NS(=O)(=O)C6CC6)C[C@H]5/C=C\CCCCOC(=O)N4C3)cc(-c3ccccc3)nc2c1`, the EC50 turned out to be 62 nM.

`COc1ccc2c(O[C@@H]3C[C@H]4C(=O)N[C@]5(C(=O)NS(=O)(=O)C6CC6)C[C@H]5/C=C\CCCCCNC(=O)N4C3)cc(-c3nc(C(C)C)cs3)nc2c1` returned an EC50 of 5 nM.

`COc1ccc2c(O[C@@H]3C[C@H]4C(=O)N[C@]5(C(=O)NS(=O)(=O)C6CC6)C[C@H]5/C=C\CCCCNC(=O)N4C3)cc(-c3ccccc3)nc2c1` showed an EC50 of 14 nM.

`COc1ccc2c(O[C@@H]3C[C@H]4C(=O)N[C@]5(C(=O)NS(=O)(=O)C6CC6)C[C@H]5/C=C\CCCCCNC(=O)N4C3)cc(-c3nc(C(C)C)cs3)nc2c1Cl` displayed a 50% effective concentration (EC50) of 2.2 nM.

In the case of `COc1ccc2c(O[C@@H]3C[C@H]4C(=O)N[C@]5(C(=O)NS(=O)(=O)C6CC6)C[C@H]5/C=C\CCCCCOC(=O)N4C3)cc(-c3ccccc3)nc2c1`, the EC50 is 460 nM.

`COc1ccc2c(O[C@@H]3C[C@H]4C(=O)N[C@]5(C(=O)NS(=O)(=O)C6CC6)C[C@H]5/C=C\CCCCN(C)C(=O)N4C3)cc(-c3ccccc3)nc2c1`: the response was half-maximal at 44 nM (EC50).

Consider `COc1ccc2c(O[C@@H]3C[C@H]4C(=O)N[C@]5(C(=O)NS(=O)(=O)C6(C)CC6)C[C@H]5/C=C\CCCCCNC(=O)N4C3)cc(-c3nc(C(C)C)cs3)nc2c1C`, for which the response was half-maximal at 6.8 nM (EC50).

`COc1ccc2c(O[C@@H]3C[C@H]4C(=O)N[C@]5(C(=O)NS(=O)(=O)C6CC6)C[C@H]5/C=C\CCCCCNC(=O)N4C3)cc(-c3nccs3)nc2c1` displayed an EC50 of 11 nM.

In the case of `COc1ccc2c(O[C@@H]3C[C@H]4C(=O)N[C@]5(C(=O)NS(=O)(=O)C6CC6)C[C@H]5/C=C\CCCCCNC(=O)N4C3)cc(-c3nc(C(C)C)cs3)nc2c1C`, the EC50 amounted to 1.7 nM. Against the preceding compound, the EC50 is about 6.5-fold lower.

Tested on in a further series: not listed separately
In words: Clearance in Sprague-Dawley rat at 2 mg/kg, iv. In kind it is ADME, organism-based. More on the design: dose 2 mg/kg, route intravenous. To be noted: in vivo. In a few lines: (§1)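 Male Sprague–Dawley rats (n = 2 per route) received a single intravenous dose of 2 mg/kg or an oral dose of 10 mg/kg in 50% PEG-400 in water. Plasma levels were averaged, and PK parameters were calculated. Bioavailability was derived from the iv and oral arms.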
Turning to `COc1ccc2c(O[C@@H]3C[C@H]4C(=O)N[C@]5(C(=O)NS(=O)(=O)C6CC6)C[C@H]5/C=C\CCCCCNC(=O)N4C3)cc(-c3nc(C(C)C)cs3)nc2c1`, the clearance is 9.17 mL/min/kg.

Tested on in a further series: not listed separately
In words: Volume of distribution in Sprague-Dawley rat at 2 mg/kg, iv. To be noted: in vivo. The format is ADME, organism-based. Also on record: dose 2 mg/kg, route intravenous. In a few lines:
as §1
`COc1ccc2c(O[C@@H]3C[C@H]4C(=O)N[C@]5(C(=O)NS(=O)(=O)C6CC6)C[C@H]5/C=C\CCCCCNC(=O)N4C3)cc(-c3nc(C(C)C)cs3)nc2c1` yielded a Vd of 1.46 L/kg.

Tested on in another series: not listed separately
In words: AUC in Sprague-Dawley rat at 2 mg/kg, iv. In kind it is ADME, organism-based. Also on record: dose 2 mg/kg, route intravenous. To be noted: plasma. In a few lines: as §1
In the case of `COc1ccc2c(O[C@@H]3C[C@H]4C(=O)N[C@]5(C(=O)NS(=O)(=O)C6CC6)C[C@H]5/C=C\CCCCCNC(=O)N4C3)cc(-c3nc(C(C)C)cs3)nc2c1`, the AUC is 7.09 µM·h.

Tested on in another series: not listed separately
In words: AUC in Sprague-Dawley rat at 10 mg/kg, po. In kind it is ADME, organism-based. Also on record: dose 10 mg/kg, route oral. To be noted: plasma. In a few lines: as §1
Regarding `COc1ccc2c(O[C@@H]3C[C@H]4C(=O)N[C@]5(C(=O)NS(=O)(=O)C6CC6)C[C@H]5/C=C\CCCCCNC(=O)N4C3)cc(-c3nc(C(C)C)cs3)nc2c1`, the AUC worked out at 6.97 µM·h.

Tested on in another series: not listed separately
The series is described as follows: Cmax in Sprague-Dawley rat at 10 mg/kg, po. In kind it is ADME, organism-based. The following applies: in vivo. More on the design: dose 10 mg/kg, route oral. In a few lines:
as §1
For `COc1ccc2c(O[C@@H]3C[C@H]4C(=O)N[C@]5(C(=O)NS(=O)(=O)C6CC6)C[C@H]5/C=C\CCCCCNC(=O)N4C3)cc(-c3nc(C(C)C)cs3)nc2c1`, the Cmax stood at 950 nM.

Tested on in a further series: not listed separately
In words: Tmax in Sprague-Dawley rat at 10 mg/kg, po. In kind it is ADME, organism-based. More on the design: dose 10 mg/kg, route oral. The following applies: in vivo. The procedure, abridged:
as §1
For `COc1ccc2c(O[C@@H]3C[C@H]4C(=O)N[C@]5(C(=O)NS(=O)(=O)C6CC6)C[C@H]5/C=C\CCCCCNC(=O)N4C3)cc(-c3nc(C(C)C)cs3)nc2c1`, the Tmax came to 1.25 h.

Tested on in the next series: not listed separately
The series is described as follows: Half life in Sprague-Dawley rat at 10 mg/kg, po. The format is ADME, organism-based. More on the design: dose 10 mg/kg, route oral. The following applies: in vivo. The procedure, abridged:
as §1
For `COc1ccc2c(O[C@@H]3C[C@H]4C(=O)N[C@]5(C(=O)NS(=O)(=O)C6CC6)C[C@H]5/C=C\CCCCCNC(=O)N4C3)cc(-c3nc(C(C)C)cs3)nc2c1`, the half-life was 5.4 h.

Tested on in another series: not listed separately
The series is described as follows: Oral bioavailability in Sprague-Dawley rat at 10 mg/kg. In kind it is ADME, organism-based. To be noted: in vivo. In a few lines: as §1
Compound `COc1ccc2c(O[C@@H]3C[C@H]4C(=O)N[C@]5(C(=O)NS(=O)(=O)C6CC6)C[C@H]5/C=C\CCCCCNC(=O)N4C3)cc(-c3nc(C(C)C)cs3)nc2c1` came in with a bioavailability of 20%.

Tested on in the next series: not listed separately
The series is described as follows: Apparent permeability across apical to basolateral side in human Caco-2 cells. The format is ADME, cell-based.
Conditions: not given
On the technique in general: Passage across Caco-2 layers is used to estimate intestinal permeability.
Consider `COc1ccc2c(O[C@@H]3C[C@H]4C(=O)N[C@]5(C(=O)NS(=O)(=O)C6CC6)C[C@H]5/C=C\CCCCCNC(=O)N4C3)cc(-c3nc(C(C)C)cs3)nc2c1`, for which the apparent permeability from apical to basolateral (Papp A→B) was 10 ×10⁻⁶ cm/s.

As for `COc1ccc2c(O[C@@H]3C[C@H]4C(=O)N[C@]5(C(=O)NS(=O)(=O)C6CC6)C[C@H]5/C=C\CCCCCNC(=O)N4C3)cc(-c3nc(C(C)C)cs3)nc2c1Cl`, the Papp A→B was 22 ×10⁻⁶ cm/s.

Regarding `COc1ccc2c(O[C@@H]3C[C@H]4C(=O)N[C@]5(C(=O)NS(=O)(=O)C6CC6)C[C@H]5/C=C\CCCCCNC(=O)N4C3)cc(-c3nccs3)nc2c1`, the Papp A→B came out at 0.4 ×10⁻⁶ cm/s.

Tested on in the next series: not listed separately
In words: Metabolic stability in rat liver microsomes at 5 uM after 15 mins. In kind it is ADME, Microsome.
Conditions: not given
In a few lines: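 Rat liver microsomes at 1 mg protein/mL were incubated with 5 μM test compound at 37 °C for 15 min. Stability is expressed as % of compound metabolized.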
For orientation: Microsomes from liver hold many membrane-bound enzymes, among them those of drug oxidation.
In turn, `COc1ccc2c(O[C@@H]3C[C@H]4C(=O)N[C@]5(C(=O)NS(=O)(=O)C6CC6)C[C@H]5/C=C\CCCCCNC(=O)N4C3)cc(-c3nc(C(C)C)cs3)nc2c1` gave a metabolized at 0.25 h, 5 µM of 93%.

For `COc1ccc2c(O[C@@H]3C[C@H]4C(=O)N[C@]5(C(=O)NS(=O)(=O)C6CC6)C[C@H]5/C=C\CCCCCNC(=O)N4C3)cc(-c3nc(C(C)C)cs3)nc2c1Cl`, the metabolized at 0.25 h, 5 µM came out at 45%.

The compound `COc1ccc2c(O[C@@H]3C[C@H]4C(=O)N[C@]5(C(=O)NS(=O)(=O)C6CC6)C[C@H]5/C=C\CCCCCNC(=O)N4C3)cc(-c3nc(C(C)C)cs3)nc2c1C` had a metabolized at 0.25 h, 5 µM of 23%.

Tested on in the next series: not listed separately
The series is described as follows: Bioavailability in Sprague-Dawley rat at 2 mg/kg, iv and 10 mg/kg, po. In kind it is ADME, organism-based. To be noted: in vivo. In a few lines:
as §1
`COc1ccc2c(O[C@@H]3C[C@H]4C(=O)N[C@]5(C(=O)NS(=O)(=O)C6CC6)C[C@H]5/C=C\CCCCCNC(=O)N4C3)cc(-c3nc(C(C)C)cs3)nc2c1`: the bioavailability is 20%.

For `COc1ccc2c(O[C@@H]3C[C@H]4C(=O)N[C@]5(C(=O)NS(=O)(=O)C6(C)CC6)C[C@H]5/C=C\CCCCCNC(=O)N4C3)cc(-c3nc(C(C)C)cs3)nc2c1C`, the bioavailability is 11%.

Tested on in the next series: not listed separately
The series is described as follows: Ratio of drug level in liver to plasma of Sprague-Dawley rat at 10 mg/kg, po after 6 hrs.
Conditions: not given
Turning to `COc1ccc2c(O[C@@H]3C[C@H]4C(=O)N[C@]5(C(=O)NS(=O)(=O)C6CC6)C[C@H]5/C=C\CCCCCNC(=O)N4C3)cc(-c3nc(C(C)C)cs3)nc2c1`, the liver/plasma ratio at 6 h turned out to be 29.
